ChEMBL document CHEMBL1154352, “Toll-like receptor 7 selective synthetic oligoribonucleotide agonists: synthesis and structure-activity relationship studies” (J Med Chem, 2009)
Active and inactive are the calls of the source. The rule behind the calls is not given here.

Legend:
[1] = Metabolic stability in human serum assessed as full length product remaining after 10 mins by HPLC; type: ADME, cell-free; details: read-out: Stability
Procedure, shortened: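 About 0.5 A260 units compound in 1% human serum in PBS, 37 °C; aliquot taken at 10 min, analysed by anion-exchange HPLC for percent intact full-length product.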

[2] = target: T1, Toll-like receptor 8 (Homo sapiens) (UniProt Q9NR97); experiment: Activation of human TLR8 expressed in HEK293XL assessed as fold induction of NF-kappaB activity at 50 ug/ml after 18 hrs by reporter gene assay relative to control
T1 sequence (whole entry): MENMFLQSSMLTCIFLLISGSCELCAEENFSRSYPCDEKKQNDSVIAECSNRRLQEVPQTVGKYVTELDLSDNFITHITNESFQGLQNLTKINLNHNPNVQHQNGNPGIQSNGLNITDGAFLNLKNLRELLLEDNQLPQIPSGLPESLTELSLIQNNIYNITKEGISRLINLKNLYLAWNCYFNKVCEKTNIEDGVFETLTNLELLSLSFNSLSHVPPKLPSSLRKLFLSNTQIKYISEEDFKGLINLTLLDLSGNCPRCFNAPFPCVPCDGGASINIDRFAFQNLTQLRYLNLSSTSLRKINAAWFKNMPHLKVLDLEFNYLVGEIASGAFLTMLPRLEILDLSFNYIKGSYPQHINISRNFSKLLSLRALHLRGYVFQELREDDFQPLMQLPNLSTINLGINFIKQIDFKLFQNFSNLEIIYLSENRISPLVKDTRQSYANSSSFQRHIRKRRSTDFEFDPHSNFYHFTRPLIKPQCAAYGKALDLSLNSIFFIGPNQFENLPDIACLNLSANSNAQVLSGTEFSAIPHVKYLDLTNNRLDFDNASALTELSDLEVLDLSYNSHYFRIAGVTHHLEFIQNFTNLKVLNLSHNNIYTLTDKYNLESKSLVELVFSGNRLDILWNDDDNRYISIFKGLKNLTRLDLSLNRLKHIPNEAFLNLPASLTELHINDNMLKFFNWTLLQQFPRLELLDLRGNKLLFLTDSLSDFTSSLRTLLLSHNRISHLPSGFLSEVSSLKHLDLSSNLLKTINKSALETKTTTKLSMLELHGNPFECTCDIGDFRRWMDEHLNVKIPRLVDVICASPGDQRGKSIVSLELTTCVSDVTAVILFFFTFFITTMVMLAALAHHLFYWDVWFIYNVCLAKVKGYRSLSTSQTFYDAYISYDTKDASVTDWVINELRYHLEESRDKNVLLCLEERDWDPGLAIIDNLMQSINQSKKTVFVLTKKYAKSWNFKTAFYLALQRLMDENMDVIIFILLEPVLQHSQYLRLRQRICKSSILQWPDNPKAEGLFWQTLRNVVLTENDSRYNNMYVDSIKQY
Procedure, shortened: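 HEK293 cells stably expressing human TLR7 or TLR8, transiently transfected with SEAP reporter plasmid; medium replaced, SIMRA compounds added, 18 h incubation. Supernatant SEAP measured by QuantiBlue; expressed as fold increase in NF-κB activity over PBS control. Tabulated data at 50 μg/mL, representative of three independent experiments.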

[3] = target: Toll-like receptor 3 (Homo sapiens) (UniProt O15455); experiment: Activation of human TLR3 expressed in HEK293 assessed as induction of NF-kappaB activity reporter gene assay; type: cell-based
Chain of Toll-like receptor 3 (Homo sapiens) (O15455 whole entry): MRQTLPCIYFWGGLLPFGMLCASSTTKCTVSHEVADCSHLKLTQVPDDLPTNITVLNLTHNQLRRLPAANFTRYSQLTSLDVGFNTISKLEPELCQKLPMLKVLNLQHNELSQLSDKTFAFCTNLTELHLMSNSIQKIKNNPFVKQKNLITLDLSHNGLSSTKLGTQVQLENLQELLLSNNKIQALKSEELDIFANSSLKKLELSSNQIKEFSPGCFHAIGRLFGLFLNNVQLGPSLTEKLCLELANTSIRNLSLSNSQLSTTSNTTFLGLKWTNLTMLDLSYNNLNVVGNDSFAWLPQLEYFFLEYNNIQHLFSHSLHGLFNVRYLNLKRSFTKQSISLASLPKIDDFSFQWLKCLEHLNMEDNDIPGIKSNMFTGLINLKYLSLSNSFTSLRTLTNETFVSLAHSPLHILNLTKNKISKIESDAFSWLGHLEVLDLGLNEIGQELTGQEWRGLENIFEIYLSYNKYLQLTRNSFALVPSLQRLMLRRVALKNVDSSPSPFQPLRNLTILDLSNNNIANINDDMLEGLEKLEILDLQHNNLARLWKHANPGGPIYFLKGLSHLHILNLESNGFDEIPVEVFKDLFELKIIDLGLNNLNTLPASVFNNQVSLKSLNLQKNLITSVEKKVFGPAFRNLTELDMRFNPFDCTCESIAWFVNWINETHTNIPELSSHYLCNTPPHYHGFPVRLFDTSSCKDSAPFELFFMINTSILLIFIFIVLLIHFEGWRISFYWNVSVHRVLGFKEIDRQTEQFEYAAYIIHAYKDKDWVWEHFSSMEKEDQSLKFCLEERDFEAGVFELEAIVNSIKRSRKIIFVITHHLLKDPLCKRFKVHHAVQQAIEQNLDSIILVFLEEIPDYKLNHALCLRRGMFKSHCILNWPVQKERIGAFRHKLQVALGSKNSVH

Structure (SMILES): Nc1ccn([C@@H]2O[C@H](COP(=O)(S)O[C@H]3[C@@H](O)[C@H](n4cnc5c(N)ncnc54)O[C@@H]3COP(=O)(S)O[C@H]3[C@@H](O)[C@H](n4ccc5c(=O)[nH]c(N)nc54)O[C@@H]3COP(=O)(S)O[C@H]3[C@@H](O)[C@H](n4ccc(=O)[nH]c4=O)O[C@@H]3COP(=O)(S)O[C@H]3[C@@H](O)[C@H](n4ccc(=O)[nH]c4=O)O[C@@H]3COP(=O)(S)O[C@H]3[C@@H](O)[C@H](n4cnc5c(N)ncnc54)O[C@@H]3COP(=O)(S)O[C@H]3[C@@H](O)[C@H](n4cnc5c(N)ncnc54)O[C@@H]3CO)[C@@H](OP(=O)(S)OC[C@H]3O[C@@H](n4ccc5c(=O)[nH]c(N)nc54)[C@H](O)[C@@H]3OP(=O)(S)OC[C@H]3O[C@@H](n4ccc(N)nc4=O)[C@H](O)[C@@H]3OP(=O)(S)OC[C@H]3O[C@@H](n4ccc(=O)[nH]c4=O)[C@H](O)[C@@H]3OP(=O)(S)OC[C@H]3O[C@@H](n4ccc5c(=O)[nH]c(N)nc54)[C@H](O)[C@@H]3OP(=O)(S)OCC(O)COP(=O)(S)O[C@H]3[C@@H](O)[C@H](n4ccc5c(=O)[nH]c(N)nc54)O[C@@H]3COP(=O)(S)O[C@H]3[C@@H](O)[C@H](n4ccc(=O)[nH]c4=O)O[C@@H]3COP(=O)(S)O[C@H]3[C@@H](O)[C@H](n4ccc(N)nc4=O)O[C@@H]3COP(=O)(S)O[C@H]3[C@@H](O)[C@H](n4ccc5c(=O)[nH]c(N)nc54)O[C@@H]3COP(=O)(S)O[C@H]3[C@@H](O)[C@H](n4ccc(N)nc4=O)O[C@@H]3COP(=O)(S)O[C@H]3[C@@H](O)[C@H](n4cnc5c(N)ncnc54)O[C@@H]3COP(=O)(S)O[C@H]3[C@@H](O)[C@H](n4ccc5c(=O)[nH]c(N)nc54)O[C@@H]3COP(=O)(S)O[C@H]3[C@@H](O)[C@H](n4ccc(=O)[nH]c4=O)O[C@@H]3COP(=O)(S)O[C@H]3[C@@H](O)[C@H](n4ccc(=O)[nH]c4=O)O[C@@H]3COP(=O)(S)O[C@H]3[C@@H](O)[C@H](n4cnc5c(N)ncnc54)O[C@@H]3COP(=O)(S)O[C@H]3[C@@H](O)[C@H](n4cnc5c(N)ncnc54)O[C@@H]3CO)[C@H]2O)c(=O)n1 (some centres undefined)
- remaining at 10 min [1]: 82%
- fold change (FC) [2]: 0.2
- Activity [3]: inactive

Structure (SMILES): Nc1ccn([C@@H]2O[C@H](COP(=O)(S)O[C@H]3[C@@H](O)[C@H](n4cnc5c(N)ncnc54)O[C@@H]3COP(=O)(S)O[C@H]3[C@@H](O)[C@H](n4cnc5c(N)ncnc54)O[C@@H]3CO)[C@@H](OP(=O)(S)OC[C@H]3O[C@@H](n4ccc(=O)[nH]c4=O)[C@H](O)[C@@H]3OP(=O)(S)OC[C@H]3O[C@@H](n4ccc5c(=O)[nH]c(N)nc54)[C@H](O)[C@@H]3OP(=O)(S)OC[C@H]3O[C@@H](n4cnc5c(N)ncnc54)[C@H](O)[C@@H]3OP(=O)(S)OC[C@H]3O[C@@H](n4ccc(N)nc4=O)[C@H](O)[C@@H]3OP(=O)(S)OC[C@H]3O[C@@H](n4ccc5c(=O)[nH]c(N)nc54)[C@H](O)[C@@H]3OP(=O)(S)OC[C@H]3O[C@@H](n4ccc(N)nc4=O)[C@H](O)[C@@H]3OP(=O)(S)OC[C@H]3O[C@@H](n4ccc(=O)[nH]c4=O)[C@H](O)[C@@H]3OP(=O)(S)OC[C@H]3O[C@@H](n4ccc5c(=O)[nH]c(N)nc54)[C@H](O)[C@@H]3OP(=O)(S)OCC(O)COP(=O)(S)O[C@H]3[C@@H](O)[C@H](n4ccc5c(=O)[nH]c(N)nc54)O[C@@H]3COP(=O)(S)O[C@H]3[C@@H](O)[C@H](n4ccc(=O)[nH]c4=O)O[C@@H]3COP(=O)(S)O[C@H]3[C@@H](O)[C@H](n4ccc(N)nc4=O)O[C@@H]3COP(=O)(S)O[C@H]3[C@@H](O)[C@H](n4ccc5c(=O)[nH]c(N)nc54)O[C@@H]3COP(=O)(S)O[C@H]3[C@@H](O)[C@H](n4ccc(N)nc4=O)O[C@@H]3COP(=O)(S)O[C@H]3[C@@H](O)[C@H](n4cnc5c(N)ncnc54)O[C@@H]3COP(=O)(S)O[C@H]3[C@@H](O)[C@H](n4ccc5c(=O)[nH]c(N)nc54)O[C@@H]3COP(=O)(S)O[C@H]3[C@@H](O)[C@H](n4ccc(=O)[nH]c4=O)O[C@@H]3COP(=O)(S)O[C@H]3[C@@H](O)[C@H](n4ccc(N)nc4=O)O[C@@H]3COP(=O)(S)O[C@H]3[C@@H](O)[C@H](n4cnc5c(N)ncnc54)O[C@@H]3COP(=O)(S)O[C@H]3[C@@H](O)[C@H](n4cnc5c(N)ncnc54)O[C@@H]3CO)[C@H]2O)c(=O)n1 (some centres undefined)
- remaining at 10 min [1]: 84%
- fold change (FC) [2]: 0.4
- Activity [3]: inactive

Structure (SMILES): Nc1ccn([C@@H]2O[C@H](CO)[C@@H](OP(=O)(S)OC[C@H]3O[C@@H](n4ccc(=O)[nH]c4=O)[C@H](O)[C@@H]3OP(=O)(S)OC[C@H]3O[C@@H](n4ccc5c(=O)[nH]c(N)nc54)[C@H](O)[C@@H]3OP(=O)(S)OC[C@H]3O[C@@H](n4cnc5c(N)ncnc54)[C@H](O)[C@@H]3OP(=O)(S)OC[C@H]3O[C@@H](n4ccc(N)nc4=O)[C@H](O)[C@@H]3OP(=O)(S)OC[C@H]3O[C@@H](n4ccc5c(=O)[nH]c(N)nc54)[C@H](O)[C@@H]3OP(=O)(S)OC[C@H]3O[C@@H](n4cnc5c(N)ncnc54)[C@H](O)[C@@H]3OP(=O)(S)OC[C@H]3O[C@@H](n4ccc5c(=O)[nH]c(N)nc54)[C@H](O)[C@@H]3OP(=O)(S)OC[C@H]3O[C@@H](n4ccc(N)nc4=O)[C@H](O)[C@@H]3OP(=O)(S)OC[C@H]3O[C@@H](n4ccc(=O)[nH]c4=O)[C@H](O)[C@@H]3OP(=O)(S)OC[C@H]3O[C@@H](n4ccc(=O)[nH]c4=O)[C@H](O)[C@@H]3OP(=O)(S)OCC(O)COP(=O)(S)O[C@H]3[C@@H](O)[C@H](n4ccc(=O)[nH]c4=O)O[C@@H]3COP(=O)(S)O[C@H]3[C@@H](O)[C@H](n4ccc(=O)[nH]c4=O)O[C@@H]3COP(=O)(S)O[C@H]3[C@@H](O)[C@H](n4ccc(N)nc4=O)O[C@@H]3COP(=O)(S)O[C@H]3[C@@H](O)[C@H](n4ccc5c(=O)[nH]c(N)nc54)O[C@@H]3COP(=O)(S)O[C@H]3[C@@H](O)[C@H](n4cnc5c(N)ncnc54)O[C@@H]3COP(=O)(S)O[C@H]3[C@@H](O)[C@H](n4ccc5c(=O)[nH]c(N)nc54)O[C@@H]3COP(=O)(S)O[C@H]3[C@@H](O)[C@H](n4ccc(N)nc4=O)O[C@@H]3COP(=O)(S)O[C@H]3[C@@H](O)[C@H](n4cnc5c(N)ncnc54)O[C@@H]3COP(=O)(S)O[C@H]3[C@@H](O)[C@H](n4ccc5c(=O)[nH]c(N)nc54)O[C@@H]3COP(=O)(S)O[C@H]3[C@@H](O)[C@H](n4ccc(=O)[nH]c4=O)O[C@@H]3COP(=O)(S)O[C@H]3[C@@H](O)[C@H](n4ccc(N)nc4=O)O[C@@H]3CO)[C@H]2O)c(=O)n1 (some centres undefined)
- remaining at 10 min [1]: 75%
- fold change (FC) [2]: 0.6
- Activity [3]: inactive
